# Starred links: 1 amine or outer side, 2 acyl side, 3 side chain; linkers in the order of their positions; H or OH if unused. Non-standard residues stand in square brackets, D forms with d. Residues, ends and D or L forms follow the SMILES beside them. X4 = O=C([C@H](Cc1cc[nH]n1)N[*:1])[*:2]; 2Thi = N[C@@H](Cc1cccs1)C(=O)O; Orn = NCCC[C@H](N)C(=O)O
# Species: Rattus norvegicus
# Assay: Pressor activity in rat relative to angiotensin-2
# Assay type: functional
# Summary of the method: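 Male rats, anesthetized with pentobarbital, nephrectomized and treated with pentolinium; blood pressure rise recorded after dosing. Peptides dissolved in normal saline with 0.1% polyvinylpyrrolidone, held in siliconized glass containers. Activity expressed relative to [Asn1,Val5]angiotensin II set at 100.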
row,Compound,Activity [%]
1,H-DRVYIAPF-OH,0.8
2,CC[C@H](C)[C@H](NC(=O)[C@H](Cc1ccc(O)cc1)NC(=O)[C@@H](NC(=O)[C@H](CCCN=C(N)N)NC(=O)[C@@H](N)CC(=O)O)C(C)C)C(=O)N[C@@H](Cc1cncn1C)C(=O)N1CCC[C@H]1C(=O)N[C@@H](Cc1ccccc1)C(=O)O,0.05
3,H-DRVYIKPF-OH,0.1
4,CC[C@H](C)[C@H](NC(=O)[C@H](Cc1ccc(O)cc1)NC(=O)[C@@H](NC(=O)[C@H](CCCN=C(N)N)NC(=O)[C@@H](N)CC(=O)O)C(C)C)C(=O)N[C@@H](Cc1c[nH]cn1)C(=O)N1CCC[C@H]1C(=O)N[C@@H](Cc1ccccc1)C(=O)O,4
5,H-DRVYIEPF-OH,0
6,H-DRVYIFPF-OH,3
7,CC[C@H](C)[C@H](NC(=O)[C@H](Cc1ccc(O)cc1)NC(=O)[C@@H](NC(=O)[C@H](CCCNC(=N)N)NC(=O)[C@@H](N)CC(=O)O)C(C)C)C(=O)N[C@@H](Cc1cccs1)C(=O)N1CCC[C@H]1C(=O)N[C@@H](Cc1ccccc1)C(=O)O (H-DRVYI[2Thi]PF-OH),10
8,H-DRVYIMPF-OH,0.2
9,CC[C@H](C)[C@H](NC(=O)[C@H](Cc1ccc(O)cc1)NC(=O)[C@@H](NC(=O)[C@H](CCCNC(=N)N)NC(=O)[C@@H](N)CC(=O)O)C(C)C)C(=O)N[C@@H](Cc1cc[nH]n1)C(=O)N1CCC[C@H]1C(=O)N[C@@H](Cc1ccccc1)C(=O)O (H-DRVYI[X4]PF-OH),57
10,CC[C@H](C)[C@H](NC(=O)[C@H](Cc1ccc(O)cc1)NC(=O)[C@@H](NC(=O)[C@H](CCCN=C(N)N)NC(=O)[C@@H](N)CC(=O)O)C(C)C)C(=O)N[C@@H](Cc1cn(C)cn1)C(=O)N1CCC[C@H]1C(=O)N[C@@H](Cc1ccccc1)C(=O)O,5
11,H-DRVYIRPF-OH,0.01
12,CC[C@H](C)[C@H](NC(=O)[C@H](Cc1ccc(O)cc1)NC(=O)[C@@H](NC(=O)[C@H](CCCNC(=N)N)NC(=O)[C@@H](N)CC(=O)O)C(C)C)C(=O)N[C@@H](CCCN)C(=O)N1CCC[C@H]1C(=O)N[C@@H](Cc1ccccc1)C(=O)O (H-DRVYI[Orn]PF-OH),0.03
13,H-DRVYILPF-OH,0.02

# Source: ChEMBL document CHEMBL3244319, “Angiotensin II analogues. 14. Roles of the imidazole nitrogens of position-6 histidine in pressor activity” (1979)
